Compound activity: PubChem, several laboratories
In the library only some 1.9% were active in any assay of this set; here they are far more common.
Rev-erbA mod – Rev-erb alpha (human) modulation | activity, % at 10 µM | P20393 | Rev-erbα–FITC-DNA binding, fluorescence polarization, 90 min | actives 0.79% (n = 370,000) | AID 1259318;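 active = activity above about 14%, limit read from the data; passing the limit was not always enough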;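 also: 0% = DMSO wells with 35 nM protein and 100% = DMSO wells with 750 nM protein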
Target sequence (P20393 whole entry, looked up): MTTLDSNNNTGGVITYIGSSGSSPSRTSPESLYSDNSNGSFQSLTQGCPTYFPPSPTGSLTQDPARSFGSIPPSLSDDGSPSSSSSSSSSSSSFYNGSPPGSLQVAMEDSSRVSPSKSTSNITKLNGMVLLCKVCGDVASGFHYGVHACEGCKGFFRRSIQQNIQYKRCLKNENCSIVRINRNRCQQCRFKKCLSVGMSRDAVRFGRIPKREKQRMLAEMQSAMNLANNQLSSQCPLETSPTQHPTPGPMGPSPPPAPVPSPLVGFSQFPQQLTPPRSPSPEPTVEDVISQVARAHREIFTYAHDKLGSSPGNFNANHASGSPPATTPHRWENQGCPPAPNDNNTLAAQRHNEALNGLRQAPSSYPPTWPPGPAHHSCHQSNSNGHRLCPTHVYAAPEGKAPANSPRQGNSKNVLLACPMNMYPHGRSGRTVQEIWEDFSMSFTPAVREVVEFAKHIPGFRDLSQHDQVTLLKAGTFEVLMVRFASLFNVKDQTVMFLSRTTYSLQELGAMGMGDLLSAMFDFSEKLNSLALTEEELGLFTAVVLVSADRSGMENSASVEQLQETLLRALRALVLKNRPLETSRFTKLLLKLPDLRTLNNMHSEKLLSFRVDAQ
NR2E3 ag-1 – activates human photoreceptor nuclear receptor NR2E3 | Q9Y5X4 | GST-NR2E3/biotin-RetCOR TR-FRET, 1536-well | inhibition of corepressor binding, % at 4.78 µM | actives 0.12% (n = 320,000);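 active = percent inhibition above the cutoff of mean plus 3 SD of all tested compounds, set per screening campaign, cut at about 20% in these data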;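 also: 0% = DMSO wells and 100% = biotin wells as full block of FRET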
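Test system – NR2E3–RetCOR corepressor complex · Quantity – NR2E3 fusion 1.35 nM · Buffer or medium – Tris pH 7.5 · Incubation – Compound–protein incubation for 5 h at 4 °C · Technique – TR-FRET, Eu(K)-anti-GST donor, streptavidin-D2 acceptor, ex 340, em 617/671 nm · Evaluation – percent inhibition of 671/617 nm emission ratio versus biotin and DMSO controls · Plate – 1536-well format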
PG9 Ab binder – PG9 antibody binding by small molecule; TR-FRET gp120-PG9 antibody binding; inhibition, % at 6.7 µM; actives 0.43% (n = 360,000); AID 624416; in the data active = inhibition above about 8.5%
MT1-MMP act inh – MT1-MMP (human) activation inhibition; actives 0.061% (n = 360,000); HT1080 RFP-PRO-GFP cells, GFP/RFP ratio fluorescence, overnight; percent of plate control window, DMSO zero; AID 651647; GFP/RFP ratio change, % at 20 µM;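 active = GFP/RFP ratio change of at least 30% with cell ATP level not reduced by more than half and red fluorescence within 50% of control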
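system = RFP-PRO-GFP reporter HT1080 cells | dosing = 20 µM single dose, 1% DMSO | timing = overnight cell settling, then overnight compound exposure, 37 °C, 5% CO2 | read-out basis = GFP/RFP fluorescence ratio | controls = DMSO and RFP-L50D-GFP cell wells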
SKN-1 block – inhibitors of C. elegans SKN-1. actives 0.49% (n = 360,000). inhibition, % at 21.8 µM. C. elegans VP596 Pgst-4::GFP/RFP ratio, acrylamide-induced, 24 h;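 active = interference check ratio from 0.5 to 1.5 plus GFP to RFP signal ratio inhibition reaching or exceeding a fixed threshold, cut at about 30% in these data, passing the limit was not always enough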
NR2E3 ag-2 – human photoreceptor-specific nuclear receptor agonism; Q9Y5X4; CHO-S Gal4-NCOR/VP16-NR2E3 two-hybrid, luciferase; inhibition of corepressor binding, % at 3.98 µM; actives 0.35% (n = 360,000); AID 602229;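 active = inhibition above the mean of all tested compounds plus 3 SD, cut at about 70% in these data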;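 also: 0% = DMSO with NR2E3 transfected cells and 100% = cells lacking NR2E3 construct; higher means lower luciferase signal from less NR2E3 corepressor binding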
NR2E3 ag conf – NR2E3 agonism confirmed in two-hybrid assay. CHO-S mammalian two-hybrid NR2E3-NCOR, luciferase luminescence. actives 51% (n = 2,300). shares compounds with NR2E3 ag-2. inhibition, % at 3.98 µM. AID 624378;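 active = average inhibition above a cutoff equal to the mean inhibition of all tested compounds plus one SD, cut at about 70% in these data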;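 also: 0% = DMSO in NR2E3 cells and 100% = DMSO in cells lacking NR2E3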
VP16 counter – GAL4-VP16 reporter inhibition in NR2E3 agonist counterscreen. shares compounds with NR2E3 ag-2. CHO-S GAL4-VP16 luciferase reporter, luminescence. inhibition, % at 3.98 µM. actives 29% (n = 2,300);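 active = mean inhibition above a cutoff equal to the average over all tested compounds plus one standard deviation, cut at about 70% in these data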;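 also: luciferase from a UAS reporter driven by GAL4-VP16 transactivation; 0% = DMSO with VP16-transfected cells and 100% = DMSO with cells lacking VP16; higher means less reporter light so more repression of VP16 activity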
The depositor's hits bear a star; nt = not tested or not shown.

SMILES	Rev-erbA mod	NR2E3 ag-1	PG9 Ab binder	MT1-MMP act inh	SKN-1 block	NR2E3 ag-2	NR2E3 ag conf	VP16 counter
Cc1ccc(C(=O)NCC(=O)N2CCC3(CC2)NCCc2[nH]cnc23)cc1C	1.7	0.6	-2.4	0.9	-1.2	-2.8	nt	nt
CCC(NC(=O)c1ccc2nc(Cc3ccc(OC)cc3)oc2c1)c1ccncc1 (stereo not given)	-7.1	-2.6	-0.4	-7.0	-1.8	67.2	83.5*	61.2
O=c1[nH]c(=O)c2cc3ccccc3nc2[nH]1	-0.9	nt	-0.2	2.2	2.9	7.0	nt	nt
Nc1nc(N)nc(-c2ccc(Oc3ccccc3)cc2)n1	-4.8	4.7	0.3	2.0	8.0	1.6	nt	nt
CC(C)c1cccc(-c2ccc3c(c2)S(=O)(=O)c2cccc(C(=O)NCc4ccccc4Cl)c2C3=O)c1	nt	nt	nt	0.2	-4.3	-7.7	nt	nt
CN(Cc1ccccc1)C(=O)OCc1cn(Cc2ccccc2F)nn1	-6.1	nt	nt	nt	nt	nt	nt	nt
NNc1nc2c(-c3cccc(C(F)(F)F)c3)nnn2c2ccccc12	0.7	nt	-0.6	-62.9	-0.8	-13.2	nt	nt
COP(=O)(O)[C@@H](CC(C)C)NC(=O)OCc1ccccc1	4.3	nt	nt	nt	nt	nt	nt	nt
CC(C)C(=O)N[C@H]1CCC2C3CC=C4C[C@@H](O)CC[C@]4(C)C3CC[C@@]21C (stereo not given in full)	-1.8	nt	0.7	2.4	2.3	16.6	nt	nt
O=C(Nc1ccc(F)cc1)c1ccccc1F	-0.7	6.7	-0.2	-3.8	21.7	-42.9	nt	nt
Cc1cc(C)nc(/N=C(\N)Nc2ccc(OCCC(C)C)cc2)n1	-1.9	3.5	1.0	-7.1	14.7	53.0	69.7	58.5
COC(=O)c1ccc2nc(-c3cccc(Br)c3)c(Cc3ccccc3)n2c1	9.0	nt	-0.3	-9.1	-4.6	-34.0	nt	nt
CC(C)(C)c1ccc(-n2ncc3c2CCCC3NC(=O)CCn2cncn2)cc1 (stereo not given)	-1.6	0.6	1.6	0.9	15.5	25.4	nt	nt
CCCc1cc(=O)n2nc(N3CCC(C(=O)N4CCN(c5ccc(OC)cc5)CC4)CC3)sc2n1	3.9	0.3	-1.1	1.9	7.8	68.9	74.7*	55.1
Cc1ccc2nc(CN(C)C(=O)[C@H]3O[C@@H](n4cnc(C(N)=O)n4)[C@H](O)[C@@H]3O)[nH]c2c1	-0.5	nt	-0.3	nt	nt	nt	nt	nt
O=C(N[C@H](C(=O)N1CCC[C@H]1C(=O)NCCc1ccccc1Cl)c1ccccc1)c1ccc(Cl)cc1Cl	-4.4	nt	0.0	nt	nt	nt	nt	nt
CC[n+]1ccc(/C=C/c2ccc(N(C)C)cc2)c2ccccc21	-2.3	nt	-130.3	85.1	90.7	36.7	nt	nt
COc1ccc(N2C(=O)c3[nH]nc(-c4ccccc4)c3C2c2cccc(C(F)(F)F)c2)cc1 (stereo not given)	-3.2	nt	0.0	nt	nt	nt	nt	nt
COc1ccc(NS(=O)(=O)c2cccc(NC(=O)c3ccc(Cl)nc3)c2)cc1	-3.5	5.3	1.1	-7.7	-5.1	82.6*	83.9*	77.8*
COc1cccc(N2CCN(CC(=O)NCc3ccc(F)cc3)CC2)c1	0.5	nt	nt	nt	nt	nt	nt	nt
CC1(C)C(=O)OC(c2ccco2)C(C)(C)C1=O (stereo not given)	-1.1	-1.2	-1.4	-0.3	7.1	0.2	nt	nt
CCCCNC(=O)c1cc2n(n1)C(C(F)(F)F)CC(c1ccccc1)N2 (stereo not given)	-5.2	0.1	-0.6	4.2	14.4	-17.9	nt	nt
Cc1csc2c(N3CCN(C(=O)c4ccc(C(C)(C)C)cc4)CC3)ncnc12	-2.2	-4.3	1.6	1.6	21.7	76.8*	96.6*	83.9*
COc1ccc(NC(=O)/C(Cl)=C(/Cl)S(=O)(=O)Cc2ccccc2)cn1	-6.4	nt	-2.3	9.3	-2.4	82.8*	98.2*	26.6
CCOc1ccc(NC(=O)COc2ccc(C(=O)NCc3cccnc3)cc2OC)cc1	-4.7	-1.9	-1.8	3.6	7.9	8.9	nt	nt
SMILES	Rev-erbA mod	NR2E3 ag-1	PG9 Ab binder	MT1-MMP act inh	SKN-1 block	NR2E3 ag-2	NR2E3 ag conf	VP16 counter
O=c1[nH]c2ccc(Cl)cc2c(-c2ccccc2)c1N1CCN(CCO)CC1	-5.1	-1.1	1.6	-2.1	1.1	5.1	nt	nt
COc1ccc(C(C)(O)c2nc(-c3csc4ccccc34)cs2)cc1 (stereo not given)	12.4	nt	-2.1	-6.3	7.3	-13.4	nt	nt
Cc1ccc(Cc2cnc(N3C(=N)SC(C)C3=O)s2)cc1 (stereo not given)	-1.8	-1.1	0.6	1.7	2.3	101.5*	100.6*	-3.0
Cc1ccc(CNC(=O)[C@@H](Cc2ccccc2)NC(=O)[C@H]2O[C@@H](n3ccc(N)nc3=O)[C@H](O)[C@@H]2O)o1	-2.4	nt	-0.8	nt	nt	nt	nt	nt
CCN(c1ccc(OC)cc1)S(=O)(=O)N1CCCC(C(=O)NC(C)c2ccccc2)C1 (stereo not given)	2.8	nt	-1.1	7.3	-10.0	3.6	nt	nt
CC(=O)Nc1cccc(NC(=O)CSc2nnc3ccc(-c4ccccn4)nn23)c1	-0.2	0.4	-1.0	4.2	4.6	2.5	nt	nt
Cc1ccc2[nH]c3c(N4CCc5ccccc5C4)ncnc3c2c1	-0.1	-2.3	3.0	7.9	-6.9	68.2	94.5*	76.7*
CCCCOCCCNC(=O)C[C@H]1C[C@@]2(C(=O)OC)C(=C[C@H](C(C)(C)C)O[C@@H]2C)N(Cc2ccccc2)C1=O	-2.2	nt	-0.8	nt	nt	nt	nt	nt
O=C(Nc1cccc(S(=O)(=O)Nc2ccc(Cl)cc2)c1)c1ccc(Cl)nc1	7.0	6.6	1.6	-6.4	6.7	73.6*	58.9	76.2*
c1ccc(CNc2nc(-c3ccccn3)nc3ccccc23)cc1	2.6	-2.7	-0.9	-2.2	18.3	95.3*	99.2*	59.1
Cc1sc(NC(=S)Nc2ccc(F)cc2)c(C(N)=O)c1C	5.9	0.8	-0.2	-2.0	19.4	9.3	nt	nt
CCC(=O)NC(c1cccs1)c1cc([N+](=O)[O-])c2cccnc2c1O (stereo not given)	4.9	0.3	0.5	7.5	19.4	62.5	93.7*	51.5
COC1C=CC=C(C)C(=O)NC2=CC(=O)C(N)=C(CC(C)CC(OC)C(O)C(C)C=C(C)C1OC(N)=O)C2=O (stereo not given)	-5.4	nt	-35.1	4.1	12.2	90.7*	97.3*	64.1
COc1ccccc1CNc1ncnc2sccc12	1.0	-2.0	0.4	7.8	-16.3	100.2*	92.2*	76.2*
Cc1ccc2nc(C)c3c(c2c1)OC(C(C)(Cl)Br)C3 (stereo not given)	1.0	-3.9	0.1	1.8	19.4	-4.2	nt	nt
COC(=O)C1=C(C)N(Cc2ccc(F)cc2)C(=S)NC1c1cccc(Br)c1 (stereo not given)	3.8	nt	4.1	nt	nt	nt	nt	nt
COC(=O)C[C@@H]1CC[C@H]2[C@@H](COc3ccc(NC(=O)Nc4ccc(C)cc4)cc3C(=O)N2C)O1	-1.2	nt	nt	nt	nt	nt	nt	nt
